Assay results: ChEMBL document CHEMBL1140983, “Pyrazoles and pyrazolines as neural and inducible nitric oxide synthase (nNOS and iNOS) potential inhibitors (III)” (Eur J Med Chem, 2008)

Tests used:
[1] = molecular target: Nitric oxide synthase 1 (Rattus norvegicus) (UniProt P29476); assay: Inhibition of nNOS in Wistar rat striata assessed as conversion of L-[3H]arginine to L-[3H]citrulline at 1 mM by liquid scintillation spectroscopy
Procedure, shortened: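 Male Wistar rats (200–250 g); fresh striata homogenized in Tris buffer (pH 7.6) with protease inhibitors, spun 1000 g 5 min, supernatant used. Incubation: 25 mM Tris, 1 mM DTT, 30 µM H4-biopterin, 10 µM FAD, 0.1 mM CaCl2, 10 µM L-arginine plus 50 nM L-[3H]-arginine; started with NADPH (0.75 mM final) and compound in DMSO (1 mM final), 37 °C 30 min. Dowex-50W separation; NADPH-omitted blank subtracted; mean ± SEM, three experiments in triplicate.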

[2] = molecular target: Nitric oxide synthase, inducible (Rattus norvegicus) (UniProt Q06518); assay: Inhibition of iNOS in LPS-induced rat lungs assessed as conversion of L-[3H]arginine to L-[3H]citrulline at 1 mM by liquid scintillation spectroscopy
Chain of Nitric oxide synthase, inducible (Rattus norvegicus) (Q06518 whole entry): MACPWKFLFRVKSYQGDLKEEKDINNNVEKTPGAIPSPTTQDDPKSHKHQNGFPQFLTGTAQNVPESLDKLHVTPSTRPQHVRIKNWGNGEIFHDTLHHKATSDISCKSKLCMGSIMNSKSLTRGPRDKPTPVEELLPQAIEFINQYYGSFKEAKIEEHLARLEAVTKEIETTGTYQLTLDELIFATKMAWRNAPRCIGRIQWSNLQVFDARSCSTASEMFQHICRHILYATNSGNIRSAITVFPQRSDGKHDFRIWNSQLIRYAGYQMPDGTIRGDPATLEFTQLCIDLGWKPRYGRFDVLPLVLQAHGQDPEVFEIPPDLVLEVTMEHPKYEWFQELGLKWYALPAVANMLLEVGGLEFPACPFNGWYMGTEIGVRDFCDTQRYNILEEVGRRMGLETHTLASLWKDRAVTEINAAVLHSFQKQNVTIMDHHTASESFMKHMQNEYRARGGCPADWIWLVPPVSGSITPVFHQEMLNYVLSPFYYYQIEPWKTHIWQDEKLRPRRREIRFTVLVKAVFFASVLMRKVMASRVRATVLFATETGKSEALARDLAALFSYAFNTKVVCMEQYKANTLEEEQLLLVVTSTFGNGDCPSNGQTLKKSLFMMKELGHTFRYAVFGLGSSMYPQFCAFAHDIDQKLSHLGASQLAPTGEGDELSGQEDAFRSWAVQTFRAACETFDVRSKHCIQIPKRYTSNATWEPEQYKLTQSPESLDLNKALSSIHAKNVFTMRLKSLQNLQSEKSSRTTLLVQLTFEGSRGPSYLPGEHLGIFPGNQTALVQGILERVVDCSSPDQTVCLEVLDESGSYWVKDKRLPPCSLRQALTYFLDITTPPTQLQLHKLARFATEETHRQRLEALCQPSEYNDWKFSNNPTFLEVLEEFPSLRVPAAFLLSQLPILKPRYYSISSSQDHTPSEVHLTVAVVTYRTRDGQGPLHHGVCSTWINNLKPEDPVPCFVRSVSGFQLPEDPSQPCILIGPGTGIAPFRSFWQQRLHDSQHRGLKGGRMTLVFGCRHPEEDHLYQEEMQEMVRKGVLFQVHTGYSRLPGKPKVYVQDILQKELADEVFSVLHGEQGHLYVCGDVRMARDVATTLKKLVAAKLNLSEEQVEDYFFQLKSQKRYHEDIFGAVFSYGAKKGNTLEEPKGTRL
Procedure, shortened: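 iNOS induced by LPS 20 mg/kg i.v. in rats; lungs taken 8 h later, homogenized in ice-cold Tris buffer (pH 7.6) with protease inhibitors, then incubated with 10 mM EDTA to remove nNOS activity. Activity read as [3H]-citrulline from L-[3H]-arginine by the striatal-assay procedure, compound at 1 mM final, 37 °C 30 min; mean ± SEM, three experiments in triplicate.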

Chain of Nitric oxide synthase 1 (Rattus norvegicus) (P29476 whole entry): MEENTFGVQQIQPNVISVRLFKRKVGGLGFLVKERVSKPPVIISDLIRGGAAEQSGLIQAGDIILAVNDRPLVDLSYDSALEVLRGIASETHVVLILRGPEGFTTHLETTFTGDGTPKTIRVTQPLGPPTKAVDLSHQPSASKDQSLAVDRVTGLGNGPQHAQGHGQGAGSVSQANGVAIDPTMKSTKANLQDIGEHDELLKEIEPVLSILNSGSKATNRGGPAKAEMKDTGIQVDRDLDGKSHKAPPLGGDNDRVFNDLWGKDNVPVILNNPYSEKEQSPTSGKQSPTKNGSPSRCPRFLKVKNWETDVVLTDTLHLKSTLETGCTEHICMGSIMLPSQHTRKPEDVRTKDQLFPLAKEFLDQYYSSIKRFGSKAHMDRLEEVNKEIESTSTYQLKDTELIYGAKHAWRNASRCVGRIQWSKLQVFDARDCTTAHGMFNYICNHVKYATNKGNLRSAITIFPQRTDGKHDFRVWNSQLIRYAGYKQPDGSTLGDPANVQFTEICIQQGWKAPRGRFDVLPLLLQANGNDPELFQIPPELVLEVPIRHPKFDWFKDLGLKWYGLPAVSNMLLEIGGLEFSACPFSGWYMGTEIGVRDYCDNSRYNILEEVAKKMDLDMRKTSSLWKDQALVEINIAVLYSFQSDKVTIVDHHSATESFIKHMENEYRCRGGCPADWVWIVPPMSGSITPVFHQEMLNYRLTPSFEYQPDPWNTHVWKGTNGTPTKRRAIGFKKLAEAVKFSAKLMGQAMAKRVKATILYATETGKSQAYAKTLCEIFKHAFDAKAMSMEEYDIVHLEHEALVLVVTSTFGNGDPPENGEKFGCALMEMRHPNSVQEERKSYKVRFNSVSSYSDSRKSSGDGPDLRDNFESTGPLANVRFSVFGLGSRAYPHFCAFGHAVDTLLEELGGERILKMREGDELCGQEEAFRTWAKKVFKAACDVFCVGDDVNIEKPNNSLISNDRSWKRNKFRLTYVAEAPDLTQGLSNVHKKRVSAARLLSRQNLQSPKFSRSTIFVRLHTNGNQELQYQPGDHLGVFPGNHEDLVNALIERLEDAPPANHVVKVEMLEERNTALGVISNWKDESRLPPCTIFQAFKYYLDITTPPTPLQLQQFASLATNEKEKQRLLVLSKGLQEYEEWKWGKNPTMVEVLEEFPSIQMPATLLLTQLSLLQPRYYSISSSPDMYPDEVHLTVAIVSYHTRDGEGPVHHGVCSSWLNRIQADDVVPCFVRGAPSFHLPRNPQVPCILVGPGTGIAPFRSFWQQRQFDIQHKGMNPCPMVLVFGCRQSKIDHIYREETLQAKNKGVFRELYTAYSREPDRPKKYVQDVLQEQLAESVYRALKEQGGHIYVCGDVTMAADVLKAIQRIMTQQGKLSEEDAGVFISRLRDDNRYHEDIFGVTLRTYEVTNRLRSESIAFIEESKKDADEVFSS

SMILES | inhibition [1] [%] | inhibition [2] [%]
CCCCn1nc(C(=O)c2cc(OC)ccc2N)cc1C(=O)OCC | 26.2 | 20.5
CCOC(=O)c1cc(C(=O)c2cc(Cl)ccc2N)nn1C | 14.5 | 7.3
CCOC(=O)C1CC(C(=O)c2ccccc2N)=NN1Cc1ccccc1 (stereo not drawn) | 28.4 | 9.4
CCOC(=O)c1cc(C(=O)c2cc(OC)ccc2N)nn1Cc1ccccc1 | 19.4 | 30.5
CCOC(=O)C1CC(C(=O)c2ccccc2N)=NN1C (stereo not drawn) | -9.8 | 12.7
CCOC(=O)c1cc(C(=O)c2ccccc2N)nn1CC | 39.5 | 12.5
CCOC(=O)C1CC(C(=O)c2cc(OC)ccc2N)=NN1Cc1ccccc1 (stereo not drawn) | 9.3 | 10.5
CCCCN1N=C(C(=O)c2ccccc2N)CC1C(=O)OCC (stereo not drawn) | 29.6 | 12.2
CCOC(=O)c1cc(C(=O)c2cc(Cl)ccc2N)nn1CC | 35.5 | 27.5
CCOC(=O)c1cc(C(=O)c2ccccc2N)nn1Cc1ccccc1 | 21.9 | 13.5
CCCCn1nc(C(=O)c2ccccc2N)cc1C(=O)OCC | 21.9 | 5.4
CCOC(=O)C1CC(C(=O)c2cc(OC)ccc2N)=NN1C (stereo not drawn) | -7.8 | 0.6
CCOC(=O)c1cc(C(=O)c2cc(Cl)ccc2N)n[nH]1 | 40.2 | 12.8
CCOC(=O)c1cc(C(=O)c2cc(Cl)ccc2N)nn1Cc1ccccc1 | 2.7 | 50.4
CCCCn1nc(C(=O)c2cc(Cl)ccc2N)cc1C(=O)OCC | 7.8 | 18.7
CCOC(=O)c1cc(C(=O)c2cc(OC)ccc2N)nn1CC | 20.3 | 24.6

More lines, now with the values ahead:

inhibition [1] [%] | inhibition [2] [%] | SMILES
41.5 | 14.7 | CCOC(=O)C1CC(C(=O)c2cc(Cl)ccc2N)=NN1CC (stereo not drawn)
1.7 | 17.1 | CCOC(=O)C1CC(C(=O)c2cc(OC)ccc2N)=NN1CC (stereo not drawn)
1.3 | 22.9 | CCOC(=O)C1CC(C(=O)c2cc(Cl)ccc2N)=NN1C (stereo not drawn)
32.1 | 19.1 | CCOC(=O)C1CC(C(=O)c2cc(Cl)ccc2N)=NN1 (stereo not drawn)
38.5 | 10.5 | CCCCN1N=C(C(=O)c2cc(Cl)ccc2N)CC1C(=O)OCC (stereo not drawn)
-10 | 18.6 | CCCCN1N=C(C(=O)c2cc(OC)ccc2N)CC1C(=O)OCC (stereo not drawn)
18.3 | 17.3 | CCOC(=O)C1CC(C(=O)c2cc(Cl)ccc2N)=NN1Cc1ccccc1 (stereo not drawn)
22.1 | -1.5 | CCOC(=O)C1CC(C(=O)c2ccccc2N)=NN1CC (stereo not drawn)
